The results in this text go back to ChEMBL document CHEMBL4017500 (J Med Chem, 2017).

Assay [1] deals with Metallo-beta-lactamase type 2 (Serratia marcescens) (UniProt P52699). Description: Inhibition of Serratia marcescens IMP1 expressed in Escherichia coli BL21(DE3) at 50 uM using chromacef as substrate preincubated for 10 mins followed by substrate addition measured after 20 mins by HTS assay relative to control. The essentials: (§1)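 Colorimetric chromacef screen, final 50 mM HEPES, 2 mM CHAPS, pH 7.0. Substrate added at 3 μM (NDM-1, ~3×KM), 7.2 μM (IMP-1) or 16 μM (VIM-2). […] Percent inhibition calculated.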
Metallo-beta-lactamase type 2 (Serratia marcescens), sequence (P52699 19-246 limits assumed): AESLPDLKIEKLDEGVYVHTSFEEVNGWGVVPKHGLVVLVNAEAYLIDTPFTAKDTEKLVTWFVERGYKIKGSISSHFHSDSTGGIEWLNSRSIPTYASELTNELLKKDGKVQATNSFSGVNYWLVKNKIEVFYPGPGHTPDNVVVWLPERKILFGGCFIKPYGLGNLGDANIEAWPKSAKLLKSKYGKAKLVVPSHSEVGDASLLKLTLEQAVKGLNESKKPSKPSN

In assay [2] the target is Beta-lactamase VIM-2 (Pseudomonas aeruginosa) (UniProt Q9K2N0). Description: Inhibition of Pseudomonas aeruginosa VIM2 expressed in Escherichia coli BL21(DE3) at 50 uM using chromacef as substrate preincubated for 10 mins followed by substrate addition measured after 20 mins by HTS assay relative to control. The essentials:
as §1

For assay [3], the system named is Bacteria. Description: Inhibition of bacterial MBP-fused NDM1 expressed in Escherichia coli BL21(DE3) at 50 uM using chromacef as substrate preincubated for 10 mins followed by substrate addition measured after 20 mins by HTS assay relative to control. The essentials: as §1
A short description of assay [4]: Inhibition of bacterial MBP-fused NDM1 expressed in Escherichia coli BL21(DE3) ausing chromacef as substrate preincubated for 20 mins followed by substrate addition measured after 0.3 mins. Also on record: species or system Bacteria. The essentials: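 Preincubated 20 min, then 3 μM substrate (~3×KM) added. A442 followed ~0.3 min at 25 °C. Activity scaled to uninhibited (100%) and no-enzyme (0%) controls, fitted to a Hill-type equation.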

Assay [5] in a line: Inhibition of bacterial MBP-fused NDM1 expressed in Escherichia coli BL21(DE3) ausing fluorocillin as substrate preincubated for 20 mins followed by substrate addition measured at 1 sec time interval for 25 mins by fluorescence assay. Also on record: species or system Bacteria. Summed up:
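NDM-1 pre-incubated 20 min with inhibitor (final 100 μM to 1 nM) in 50 mM HEPES pH 7.0 with 2 mM CHAPS. Reaction started with fluorocillin (final 87 nM, below KM), NDM-1 final 25 pM. Fluorescence read at λex/em 495/525 nm, 10 reads over ~25 min.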

Assay [6] in a line: Inhibition of bacterial NDM1. The arrangement: species or system Bacteria. Summed up: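 Chromogenic NDM-1 assay: enzyme (3 nM) pre-incubated 20 min with ~20 inhibitor concentrations in 50 mM HEPES, 1% DMSO, pH 7.0. Chromacef substrate 3 μM (~3×KM). Absorbance at 442 nm followed ~0.3 min at 25 °C.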
The subject of assay [7] is Bacteria. Description: Inhibition of bacterial MBP-fused NDM1 expressed in Escherichia coli BL21(DE3) ausing fluorocillin as substrate preincubated for 20 mins followed by substrate addition measured at 1 sec time interval for 25 mins in presence of ZnSO4 by fluorescence assay.
For assay [8], the system named is Bacteria. Description: Binding affinity to bacterial CoCoNDM-1 expressed in Escherichia coli BL21(DE3) assessed as metal stripping at 1 to 2 equiv by 1H NMR spectroscopic method. The essentials: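 Apo-NDM-1 concentrated to ~1 mM and loaded with 2 equiv CoCl2. Samples in 50 mM HEPES, 150 mM NaCl, 10% D2O, pH 6.8. Compounds from 50–100 mM DMSO stocks titrated in ~5 μL aliquots. 1H spectra recorded at 292 K, 300.16 MHz.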

Assay [9] is described as follows: Metal chelating activity assessed as Co2+-compound complex formation at 1 equiv by 1H NMR spectroscopic method. The class given is functional. The essentials:
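Apo-NDM-1 concentrated to ~1 mM and given 2 equivalents of CoCl2, in 50 mM HEPES, 150 mM NaCl, 10% D2O, pH 6.8. Compounds, from DMSO stocks of 50–100 mM, titrated in. 1H NMR spectra recorded at 292 K at 300.16 MHz.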

Assay [10] concerns Bacteria. Description: Binding affinity to bacterial CoCoNDM-1 expressed in Escherichia coli BL21(DE3) assessed as CoCoNDM-1-compound ternary complex formation at 1 equiv by 1H […] spectroscopic method.
Assay [11] deals with Bacteria. Description: Binding affinity to bacterial CoCoNDM-1 expressed in Escherichia coli BL21(DE3) assessed as metal stripping at 1 to 2 equiv after 30 mins by UV-Visible spectroscopic method. The essentials: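 Apo-NDM-1 at 300 μM in 50 mM HEPES, 150 mM NaCl, pH 6.8, loaded with 2 molar equiv CoCl2. […] Absorbance read 300–700 nm at 25 °C as difference spectra against buffer blank, normalized at 700 nm.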

The test system of assay [12] is Bacteria. Description: Binding affinity to bacterial NDM-1 expressed in Escherichia coli BL21(DE3) assessed as Zn2+ stripping up to 128 uM after 30 mins by equilibrium dialysis method. The essentials:
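NDM-1 (8 μM final) in 50 mM HEPES pH 7.5 mixed with compound at 0–128 μM for 30 min. Then dialyzed 4 h against metal-free 50 mM HEPES pH 7.5. Residual Zn(II) measured by ICP-AES at 213.856 nm.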
(In general: In equilibrium dialysis only unbound substance equilibrates across the membrane.)

For assay [13], the system named is Bacteria. Description: Binding affinity to bacterial NDM-1 expressed in Escherichia coli BL21(DE3) assessed as intrinsic tryptophan fluorescence quenching up to 32 uM after 30 mins by luminescence spectrometric method relative to control. Summed up: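 NDM-1 at 2 μM final in 50 mM HEPES pH 7.5 mixed with compound at 4–32 μM, incubated 30 min. Emission scanned 300–400 nm with excitation at 280 nm. Relative tryptophan fluorescence read at 348 nm, with buffer set to 0% and inhibitor-free NDM-1 to 100%. Control run with 2 μM L-tryptophan in place of enzyme.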

The target of a further assay is Beta-lactamase VIM-2 (Pseudomonas aeruginosa, UniProt Q9K2N0). Description: Inhibition of Pseudomonas aeruginosa VIM2 expressed in Escherichia coli BL21(DE3) using fluorocillin as substrate preincubated for 10 mins followed by substrate addition measured after 20 mins by HTS assay.
A short description of assay [14]: Fluorescence quenching activity assessed as reduction in tryptophan fluorescence up to 32 uM after 30 mins by luminescence spectrometric method. The essentials:
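NDM-1 (2 μM final) in 50 mM HEPES pH 7.5 with compound at 4–32 μM for 30 min. Excitation 280 nm, emission scanned 300–400 nm, intensity taken at 348 nm. Scaled with buffer as 0% and inhibitor-free enzyme as 100%. Free L-tryptophan (2 μM) run as control.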

Calls of active or inactive are those of the source. The rule behind the calls is not given here.

Take `O=C(O)c1ccc2cccc(O)c2n1`: the inhibition (in [1]; in assay [2]; in the assay on Bacteria [3]) was over 60% in each case.
As for `COc1ccccc1-c1cc(C(=O)O)nc(C(=O)O)c1`, the IC50 in assay [4] and in assay [5] was 500 nM each time.
Consider `COc1cccc(-c2cc(C(=O)O)nc(C(=O)O)c2)c1`, for which the IC50 (in general, the concentration needed to halve the response being measured) in [4] amounted to 800 nM; in assay [5], 1070 nM.
For the compound `O=C(O)c1cc(NCc2cccs2)cc(C(=O)O)n1`, in assay [4], 5200 nM corresponded to half-maximal inhibition (IC50).
Same read-out and setting: the figure for `O=C(O)c1cc(NCCc2ccccc2)cc(C(=O)O)n1` is 9100 nM.
`O=C(O)c1cc(-c2ccccc2O)cc(C(=O)O)n1`: the concentration for half-maximal inhibition (IC50) in [4] amounted to 520 nM; in assay [5] it was 130 nM.
On to `Oc1ccc[nH]c1=S`, for which the inhibition (in [1]; in assay [2]; with Bacteria [3]) was over 60% in each case.
With `O=C(Cc1ccccc1)Nc1cccc(-c2cc(C(=O)O)nc(C(=O)O)c2)c1`, the IC50 in assay [4] was found to be 860 nM; in assay [5], 590 nM.
With `CC(C)NC(=O)c1cccc(C(=O)O)n1`, the IC50 in [4] is over 50000 nM.
The compound `O=C(O)c1cccc(C(=O)NCCc2ccccc2)n1` yielded an IC50 in assay [4] of over 50000 nM.
The same measure, in the same setting: the figure for `O=C(O)c1cccc(C(=O)NCc2nccs2)n1` is 24000 nM.
With `c1cnc2c(c1)ccc1cccnc12`, the inhibition (in [1]; in [2]; with Bacteria [3]) was over 60% throughout.
In the case of `CC(=O)Nc1cccc(-c2cc(C(=O)O)nc(C(=O)O)c2)c1`, the IC50 in [4] is 990 nM; in [5], 930 nM.
Taken in the same sequence, the figures for `O=C(Nc1cccc(-c2cc(C(=O)O)nc(C(=O)O)c2)c1)c1ccccc1` were 860 nM and 130 nM.
Turning to `c1ccc(C2=NCCS2)nc1`, the inhibition (in assay [1]; in [2]; in the assay on Bacteria [3]) was over 60% throughout.
On to `Oc1c(I)cc(Cl)c2cccnc12`, for which the inhibition (in assay [1]; in assay [2]; with Bacteria [3]) was over 60% each time.
Regarding `O=C(O)c1cccc(C(=O)NCC2CCCO2)n1` (stereo not given), the IC50 in assay [4] is over 50000 nM.
The same measure, in the same setting: with `O=C(O)c1cccc(C(=O)NC2CCCCC2)n1` the figure was over 50000 nM.
The compound `NCCNCc1ccc(C(=O)N[C@H]2Cc3cccc(C(=O)O)c3O[B-]2(O)O)cc1` gave an IC50 in assay [6] of 4 nM.
Regarding `O=C(O)CNC(=O)c1cccc(C(=O)O)n1`, the IC50 in assay [4] stood at 49000 nM.
Turning to `O=C(O)c1cccc(C(=O)O)n1` [DIPICOLINIC ACID], the inhibition (in assay [1]; in [2]; in the assay on Bacteria [3]) was over 60% each time. For the same compound, the IC50 in assay [4] stood at 520 nM; in assay [5] it was 410 nM; against Beta-lactamase VIM-2, 1660 nM. In addition, the inhibition (in general, the share of the control response that was lost under treatment) in the assay with Bacteria [7] was “inactive”. Besides, the result (in the assay with Bacteria [8]; in assay [9]; in the assay on Bacteria [10]; with Bacteria [11]; in the assay with Bacteria [12]) was Active. The Activity in the assay on Bacteria [13] worked out at 20%.
In assay [4], `CC(C)[C@@H](NC(=O)c1cccc(C(=O)O)n1)C(=O)O` showed an IC50 of 22000 nM.
Still for that read-out and setting: with `O=C(O)c1cc(NCc2ccccc2)cc(C(=O)O)n1` the figure was 8400 nM; with `COc1ccc(CNc2cc(C(=O)O)nc(C(=O)O)c2)cc1`, 7200 nM.
For the compound `O=C(O)CN(CCN(CC(=O)O)CC(=O)O)CC(=O)O`, the outcome with Bacteria [8], in the assay with Bacteria [11] and with Bacteria [12] was Active. The Activity with Bacteria [13] is under 10%. The result in assay [14] was inactive.
Regarding `O=C(O)c1cccc(C(=O)N2CCCCC2)n1`, the half-inhibitory concentration (IC50) in assay [4] is over 50000 nM.
The compound `CN(C)c1cc(C(=O)O)nc(C(=O)O)c1` registered an IC50 in [4] of 13600 nM.
For the compound `O=C(O)c1cccc(C(=O)Nc2ccccc2)n1`, the IC50 in assay [4] was over 50000 nM.
With `CN(C)c1cccc(-c2cc(C(=O)O)nc(C(=O)O)c2)c1`, the IC50 in assay [4] came out at 820 nM; in [5], 430 nM.
In the same order, the values of `O=C(O)c1cc(-c2cccc(O)c2)cc(C(=O)O)n1` are 600 nM and 430 nM.
Regarding `O=C(O)c1cccc(C(=O)NCc2ccc3c(c2)OCO3)n1`, the IC50 in assay [4] was over 50000 nM.
As to `O=C(O)c1cccc(-c2cc(C(=O)O)nc(C(=O)O)c2)c1`, the IC50 in [4] was 890 nM; in assay [5], 200 nM.
Consider `O=C(O)c1cc(NCc2ccco2)cc(C(=O)O)n1`, for which, in [4], the IC50 amounted to 4900 nM.
The same measure, in the same setting: the figure for `O=C(O)c1cc(-c2ccccc2)cc(C(=O)O)n1` is 990 nM.
On the same count and under the same terms, with `O=C(O)c1cccc(C(=O)NCCc2cccs2)n1` the figure was over 50000 nM.
In assay [6], `N[C@@H](CN[C@@H](CN[C@@H](CC(=O)O)C(=O)O)C(=O)O)C(=O)O` displayed a 50% inhibitory concentration (IC50) of 4000 nM.
In turn, `O=C(O)c1cccc(C(=O)NC2CCCC2)n1` gave an IC50 in [4] of over 50000 nM.
For the compound `CN(C)c1ccc(-c2cc(C(=O)O)nc(C(=O)O)c2)cc1`, the values for the IC50 in assay [4] and in [5] were 570 nM and 190 nM, respectively.
In turn, `O=C(O)c1cccc(C(=O)NCc2ccco2)n1` came in with a 50% inhibitory concentration (IC50) in assay [4] of over 50000 nM.
Regarding `O=C(O)c1cc(-c2ccc(O)cc2)cc(C(=O)O)n1`, the IC50 is 660 nM in [4] and 390 nM in assay [5].
In assay [4], `COc1ccc(NC(=O)c2cccc(C(=O)O)n2)cc1` returned an IC50 of over 50000 nM.
Take `O=C(O)c1cccc(C(=O)NCc2cccs2)n1`: the IC50 in assay [4] was over 50000 nM.
Turning to `COc1ccc(-c2cc(C(=O)O)nc(C(=O)O)c2)cc1`, the IC50 in assay [4] is 430 nM; in assay [5], 380 nM.
Regarding `COc1ccc(CNC(=O)c2cccc(C(=O)O)n2)cc1`, in [4], the IC50 is over 50000 nM.
Still for that read-out and setting: with `O=C(O)c1cccc(C(=O)NCc2ccccc2)n1` the figure was over 50000 nM; with `O=C(O)c1cc(NCc2ccc3c(c2)OCO3)cc(C(=O)O)n1`, 5800 nM.
The same measure, in the same setting: with `O=C(O)c1cc(Cl)cc(C(=O)O)n1` the figure was 5000 nM; with `O=C(O)c1cc(Nc2ccccc2)cc(C(=O)O)n1`, 3400 nM.
In assay [4], `COc1ccc(Nc2cc(C(=O)O)nc(C(=O)O)c2)cc1` yielded a half-maximal inhibitory concentration (IC50) of 4500 nM.
Regarding `Nc1ccc(-c2cc(C(=O)O)nc(C(=O)O)c2)cc1`, the IC50 in [4] came out at 1030 nM; in assay [5] it was 540 nM.
Consider `CC(C)CNC(=O)c1cccc(C(=O)O)n1`, for which the IC50 in assay [4] is over 50000 nM.
